Measured values pooled from the literature.
Protocols differ between the studies behind these lines.
Target: Serine/threonine-protein kinase 17A (STK17A, Homo sapiens, UniProt Q9UEE5)
Residues used in one study (Q9UEE5 1-414): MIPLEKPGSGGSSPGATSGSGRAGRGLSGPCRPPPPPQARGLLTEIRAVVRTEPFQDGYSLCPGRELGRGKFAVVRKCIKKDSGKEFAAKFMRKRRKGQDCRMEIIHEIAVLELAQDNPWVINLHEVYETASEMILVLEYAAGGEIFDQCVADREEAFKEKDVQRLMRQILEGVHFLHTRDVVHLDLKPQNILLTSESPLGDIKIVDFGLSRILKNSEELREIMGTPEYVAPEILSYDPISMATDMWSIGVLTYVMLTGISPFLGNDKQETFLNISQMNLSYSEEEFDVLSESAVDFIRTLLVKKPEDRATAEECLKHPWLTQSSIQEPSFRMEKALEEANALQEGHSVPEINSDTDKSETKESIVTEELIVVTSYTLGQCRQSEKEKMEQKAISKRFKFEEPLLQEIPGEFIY

SMILES	observed	action	technique	concentration	endpoint	value
NS(=O)(=O)c1ccc(CNc2nc(Nc3cccc(NC(=O)N4CCCC4)c3)ncc2Br)cc1	enzyme activity	inhibitor	radiometric	1 µM	remaining activity	41%
Clc1ccc(Nc2nnc(Cc3ccncc3)c3ccccc23)cc1	cell-free assay			0.5 µM	remaining signal	99.4%
Cc1cc(NC(=O)c2cccc3cc(-c4cccc5[nH]nc(N)c45)ccc23)ccc1F	enzyme activity	inhibitor		0.1 µM	activity vs control	81%
O=C1CCc2cc(Nc3cc(OC4CCOCC4)c([N+](=O)[O-])cc3Cl)ccc2N1	cell-free assay		competition with immobilised ligand	1 µM	remaining binding	95%
Nc1ncnc2occ(-c3ccc(NC(=O)Nc4cc(C(F)(F)F)ccc4F)cc3)c12	cell-free assay			20 µM	remaining signal	55%
O=C1Nc2ccc(Cl)cc2C1=Cc1cc(Cl)c(O)c(Cl)c1	cell-free assay			0.5 µM	remaining signal	78.9%
NS(=O)(=O)c1ccc(CNc2ccnc(Nc3cccc(NC(=O)N4CCCC4)c3)n2)cc1	enzyme activity	inhibitor	radiometric	1 µM	remaining activity	82%
CN(C)C(=O)Cn1cc(-c2nc(C3(c4ccc(-c5cnc(N)nc5)cc4)CC3)no2)cn1	cell-free assay		competition with immobilised ligand	1 µM	remaining binding	100%
CNC(=O)c1cc(Oc2ccc(NC(=O)Nc3ccc(Cl)c(C(F)(F)F)c3)cc2)ccn1	cell-free assay			0.3 µM	inhibition	-8%
Cc1ccc(NC(=O)c2ccc(CN3CCN(C)CC3)cc2)cc1Nc1nc(-c2cccnc2)cs1	cell-free assay			0.5 µM	remaining signal	104%
Cc1ccc(Nc2nccc(N(C)c3ccc4c(C)n(C)nc4c3)n2)cc1S(N)(=O)=O	cell-free assay			10 µM	inhibition	14%
CCCS(=O)(=O)Nc1ccc(F)c(C(=O)c2c[nH]c3ncc(-c4ccc(Cl)cc4)cc23)c1F	enzyme activity	inhibitor		1 µM	inhibition	< 10%
Cc1nn(CC(F)(F)F)cc1Nc1ncc(C2CC2)c(NCCc2c[nH]cn2)n1	enzyme activity	inhibitor	radiometric	1 µM	remaining activity	107%
Cc1noc([C@H]2C[C@@H](c3ccc(C(F)(F)F)cc3)CN(C(=O)N3CCS(=O)(=O)C3)C2)n1	cell-free assay		competition with immobilised ligand	1 µM	remaining binding	100%
O=C1NC(=O)c2cc(Nc3ccc(F)cc3)c(Nc3ccc(F)cc3)cc21	cell-free assay			0.5 µM	remaining signal	104%
Cc1nn(CC(F)(F)F)cc1Nc1nccc(NCCc2cnc[nH]2)n1	enzyme activity	inhibitor	radiometric	1 µM	remaining activity	99%
COc1ccc2cc(OCC3(C(=O)O)CN(C(=O)c4ccc(F)cc4)C3)ccc2c1	cell-free assay		competition with immobilised ligand	1 µM	remaining binding	81%
CC1CCCN1c1nccc(-c2cnn3ncccc23)n1 (stereo not shown)	binding			1 µM	remaining binding	84%
NS(=O)(=O)c1ccc(CNc2nc(Nc3cccc(CN4CCOCC4)c3)ncc2Br)cc1	enzyme activity	inhibitor	radiometric	1 µM	remaining activity	58%
CCCOc1ccc([C@H]2[C@H](C(=O)O)[C@@H](c3ccc4c(c3)OCO4)CN2CC(=O)Nc2c(CC)cccc2CC)cc1	cell-free assay		competition with immobilised ligand	1 µM	remaining binding	92%
N#CCCc1ccc2c(c1)-c1[nH]c3ccc([N+](=O)[O-])cc3c1CC(=O)N2	cell-free assay			0.5 µM	remaining signal	46.8%
Cc1c(NC(=O)c2cc(C(N)=O)nc3cc(F)ccc23)c(C(F)(F)F)nn1Cc1ccc(C#N)cc1	cell-free assay		competition with immobilised ligand	1 µM	remaining binding	90%
Cc1nn(CC(F)(F)F)cc1Nc1ncc(Br)c(NCCCNC(=O)C2CCC2)n1	enzyme activity	inhibitor	radiometric	1 µM	remaining activity	5%
Cc1c[nH]c2nccc(Oc3c(F)cc(Nc4cc(Cl)nc(N)n4)cc3F)c12	cell-free assay		competition with immobilised ligand	0.1 µM	remaining binding	100%
CN1CCc2cc(Nc3ncc(C4CC4)c(NCCCNC(=O)C4CCC4)n3)ccc2C1	enzyme activity	inhibitor	radiometric	1 µM	remaining activity	3%
